Assay results: ChEMBL document CHEMBL4325833, “Discovery of a Potent, Selective, and Brain-Penetrant Small Molecule that Activates the Orphan Receptor GPR88 and Reduces Alcohol Intake” (J Med Chem, 2018)
Activity calls are given as the source filed them. No cut-off for these calls is given here.

Assays:
[1] = molecular target: G protein-coupled receptor 88 (Homo sapiens, UniProt Q9GZN0)
[2] = species on record: Mus musculus; assay: Increase in [35S]-GTPgammaS binding in GPR88 knocked out mouse striatal membranes at 100 uM after 1 hr by liquid scintillation counting; assay type: functional, cell membranes; settings: Striatal membrane
In short: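 Striata from GPR88 KO mice. Membranes made by sucrose homogenization and differential centrifugation (2500g, then 23000g). 2 µg protein per well incubated 1 h at 25 °C with 0.1 nM [35S]-GTPγS and GDP. Nonspecific binding taken with 10 µM GTPγS. Read by liquid scintillation counting, expressed as % above basal. Two independent experiments in triplicate.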

[3] = tested on: VMAT; assay: Displacement of [3H]-dihydrotetrabenazine from VMAT in human platelet cell membranes at 10 uM after 60 mins by scintillation counting relative to control; settings: probe [3H]-dihydrotetrabenazine
In short: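 Radioligand binding screen run by Eurofins PanLabs under their standard protocols, single concentration 10 μM. Percent inhibition of radioligand binding is the average of two determinations.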

[4] = molecular target: KOR (kappa-type opioid receptor) (Homo sapiens, UniProt P41145); assay: Binding affinity to human full length KOR assessed as reduction in radioligand binding at 10 uM after 60 mins by scintillation counting relative to control
Sequence of KOR (kappa-type opioid receptor) (P41145 whole entry): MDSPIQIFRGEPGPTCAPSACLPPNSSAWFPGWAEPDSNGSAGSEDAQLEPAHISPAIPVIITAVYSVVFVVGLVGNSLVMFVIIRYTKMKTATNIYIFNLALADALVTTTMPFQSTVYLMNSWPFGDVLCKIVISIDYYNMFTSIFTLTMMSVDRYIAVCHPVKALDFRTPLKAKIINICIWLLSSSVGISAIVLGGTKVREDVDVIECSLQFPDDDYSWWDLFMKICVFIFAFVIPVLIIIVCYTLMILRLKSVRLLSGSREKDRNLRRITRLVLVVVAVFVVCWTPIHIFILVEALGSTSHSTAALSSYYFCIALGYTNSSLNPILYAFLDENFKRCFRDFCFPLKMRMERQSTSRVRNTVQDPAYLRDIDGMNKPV
In short: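 Outsourced radioligand binding screen, one of 38 GPCR, ion channel and transporter targets, run to the provider's standard protocols. Test concentration was a single 10 µM. Percent inhibition of radioligand binding is the average of two determinations.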

[5] = Displacement of [3H]-dihydrotetrabenazine from VMAT in human platelet cell membranes after 60 mins by scintillation counting
In short: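 VMAT affinity follow-up run by Eurofins PanLabs under their standard protocols. Full concentration–displacement curves were run in duplicate. IC50 came from nonlinear regression and was converted to Ki by Cheng–Prusoff, using the radioligand concentration and historical Kd of the ligand.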

[6] = tested on: Rattus norvegicus; assay: Decrease in alcohol self administration in Long-Evans rat assessed as reduction in alcohol lever responses at 5 to 20 mg/kg, ip administered 30 mins prior to a self-administration session; assay type: functional, organism-based
[7] = molecular target: G protein-coupled receptor 88 (Mus musculus, UniProt Q9EPB7); assay: Agonist activity at GPR88 in wild type mouse striatal membranes assessed as increase in [35S]-GTPgammaS binding after 1 hr by liquid scintillation counting; assay type: functional, cell membranes, Striatum, Membrane
Sequence of G protein-coupled receptor 88 (Mus musculus, UniProt Q9EPB7) (Q9EPB7 whole entry): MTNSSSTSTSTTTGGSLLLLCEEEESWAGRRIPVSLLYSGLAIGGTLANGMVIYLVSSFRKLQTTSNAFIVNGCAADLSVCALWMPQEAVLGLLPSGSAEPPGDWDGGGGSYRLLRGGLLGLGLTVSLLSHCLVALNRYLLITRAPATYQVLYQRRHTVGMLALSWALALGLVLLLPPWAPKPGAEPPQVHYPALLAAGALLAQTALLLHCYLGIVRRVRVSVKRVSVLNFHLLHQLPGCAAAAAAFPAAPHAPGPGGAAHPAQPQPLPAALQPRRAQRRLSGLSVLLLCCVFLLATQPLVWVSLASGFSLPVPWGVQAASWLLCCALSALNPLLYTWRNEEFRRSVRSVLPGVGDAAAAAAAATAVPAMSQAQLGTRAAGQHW

[8] = species on record: Mus musculus; assay: Increase in [35S]-GTPgammaS binding in GPR88 knocked out mouse striatal membranes at 10 uM after 1 hr by liquid scintillation counting; assay type: functional, cell membranes; settings: Striatal membrane

Sequence of G protein-coupled receptor 88 (Homo sapiens, UniProt Q9GZN0) (Q9GZN0 whole entry): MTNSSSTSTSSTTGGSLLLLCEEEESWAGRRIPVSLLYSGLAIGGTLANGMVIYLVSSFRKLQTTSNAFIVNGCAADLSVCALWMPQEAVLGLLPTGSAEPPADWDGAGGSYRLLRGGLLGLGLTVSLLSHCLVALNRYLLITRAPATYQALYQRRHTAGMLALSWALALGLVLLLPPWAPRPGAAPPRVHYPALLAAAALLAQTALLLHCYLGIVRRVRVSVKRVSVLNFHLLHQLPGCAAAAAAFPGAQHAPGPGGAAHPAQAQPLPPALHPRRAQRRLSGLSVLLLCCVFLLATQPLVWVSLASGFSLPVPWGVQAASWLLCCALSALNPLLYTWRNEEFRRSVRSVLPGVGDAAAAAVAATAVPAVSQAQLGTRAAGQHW

CCCc1ccc(-c2ccc(N(C[C@@H](N)C(C)C)C(=O)[C@@H]3C[C@H]3c3ccccn3)cc2)cc1
EC50 [1]: 158 nM

CCCc1ccc(-c2ccc(N(C[C@@H](N)[C@@H](C)OC)C(=O)[C@@H]3C[C@H]3c3ccccn3)cc2)cc1 (relative stereo)
EC50 [1]: 63 nM

CCCc1ccc(-c2ccc(N(CC(C)(C)N)C(=O)[C@@H]3C[C@H]3c3ccccn3)cc2)cc1 (relative stereo)
EC50 [1]: 316 nM

CCCc1ccc(-c2ccc(N(C[C@H](C)N)C(=O)[C@@H]3C[C@H]3c3ccccn3)cc2)cc1
EC50 [1]: 398 nM

CCCc1ccc(-c2ccc(N(CCN)C(=O)[C@@H]3C[C@H]3c3ccccn3)cc2)cc1
EC50 [1]: 501 nM

CCCc1ccc(-c2ccc(N(C[C@@H](N)Cc3ccccc3)C(=O)[C@@H]3C[C@H]3c3ccccn3)cc2)cc1
EC50 [1]: 501 nM

COCc1ccc(-c2ccc(N(C[C@@H](N)[C@@H](C)OC)C(=O)[C@@H]3C[C@H]3c3ccccn3)cc2)cc1
Activity [2]: inactive
inhibition at 1 h, 10 µM [3]: 54%
inhibition at 1 h, 10 µM [4]: 64%
Ki [5]: 4230 nM
Activity [6]: Dose-dependent effect

CCCc1ccc(-c2ccc(N(C[C@@H](N)[C@@H](C)CC)C(=O)[C@@H]3C[C@H]3c3ccccn3)cc2)cc1
EC50 [7]: 1140 nM
Activity [8]: Active

CCCc1ccc(-c2ccc(N(C[C@@H](N)c3ccccc3)C(=O)[C@@H]3C[C@H]3c3ccccn3)cc2)cc1 (relative stereo)
EC50 [1]: 1260 nM

COc1ccc(-c2ccc(N(C[C@@H](N)[C@@H](C)OC)C(=O)[C@@H]3C[C@H]3c3ccccn3)cc2)cc1 (relative stereo)
EC50 [1]: 126 nM

CCCc1ccc(-c2ccc(N(C[C@@H](N)CC(C)C)C(=O)[C@@H]3C[C@H]3c3ccccn3)cc2)cc1
EC50 [1]: 126 nM
